# From ChEMBL document CHEMBL3588809, “Antioxidant and Anti-Inflammatory Phenolic Glycosides from Clematis tashiroi” (J Nat Prod, 2015)
# Calls of active or inactive are those of the source. No cut-off for these calls is given here.
# Tests used:
# RAW264.7 [1] = assay: Anti-inflammatory activity in mouse RAW264.7 cells assessed as inhibition of LPS-induced nitric oxide production at 20 ug/ml incubated for 24 hrs by Griess reagent based assay; type: functional, cell-based
# In short: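 RAW 264.7 macrophages grown in DMEM with 5% heat-inactivated fetal calf serum at 37 °C, 5% CO2. Cells seeded at 2 × 10^5/well, treated with compound (DMSO stock diluted in PBS) together with LPS 1000 ng/mL for 24 h. Medium nitrite read with Griess reagent at 550 nm against NaNO2 standard curve; LPS-only NO set as 100%; triplicate; quercetin positive control.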
# [2] = Antioxidant activity assessed as DPPH free radical scavenging activity at 100 ug/ml incubated for 30 mins by ELISA method; type: physicochemical; conditions: 0.5 h
# In short: (§1)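 Sample (120 μL, 10−100 μg/mL) mixed with 30 μL of 0.75 mM DPPH in methanol, shaken in the dark at room temperature for 30 min, absorbance read at 517 nm on a plate reader. Methanol negative control, α-tocopherol (10−40 μg/mL) positive control. ED50 taken as concentration scavenging 50% of DPPH radicals.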
# [3] = Antioxidant activity assessed as DPPH free radical scavenging activity incubated for 30 mins by ELISA method; type: physicochemical; conditions: 0.5 h; read-out: ED50 (the source's name); in short: as §1
# RAW264.7 [4] = assay: Anti-inflammatory activity in mouse RAW264.7 cells assessed as inhibition of LPS-induced nitric oxide production incubated for 24 hrs by Griess reagent based assay; type: functional, cell-based; conditions: RAW264.7, 24 h
# In short: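 RAW 264.7 macrophages grown in DMEM with 5% heat-inactivated FCS at 37 °C, 5% CO2; plated at 2 × 10^5 cells/well and stimulated with LPS (1000 ng/mL) concurrently with test agents (DMSO stocks diluted in PBS) for 24 h. Nitrite in medium measured with Griess reagent at 550 nm against NaNO2 standard curve; LPS-only set as 100%; triplicates; IC50 reported.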
Activity [2],EC50 [3],SMILES,inhibition (RAW264.7 [1]),IC50 (RAW264.7 [4])
32.2%,,O=C(/C=C/c1ccc(O)cc1)OC[C@H]1O[C@@H](Oc2cc(/C=C/C(=O)O[C@@H]3O[C@H](CO)[C@@H](O)[C@H](O)[C@H]3O)ccc2O)[C@H](O)[C@@H](O)[C@@H]1O,inactive,
99.8%,13.3 µM,O=C(/C=C/c1ccc(O)c(O)c1)OC[C@H]1O[C@@H](Oc2ccc(/C=C/C(=O)O[C@@H]3O[C@H](CO)[C@@H](O)[C@H](O)[C@H]3O)cc2O)[C@H](O)[C@@H](O)[C@@H]1O,inactive,
7.8%,,O=C(/C=C/c1ccc(O)cc1)OC[C@H]1O[C@@H](Oc2ccc(/C=C/C(=O)O[C@@H]3O[C@H](CO)[C@@H](O)[C@H](O)[C@H]3O)cc2O)[C@H](O)[C@@H](O)[C@@H]1O,inactive,
99.7%,47 µM,O=C(/C=C/c1ccc(O)c(O)c1)OC[C@H]1O[C@@H](Oc2ccc(/C=C/C(=O)O[C@@H]3O[C@H](CO)[C@@H](O)[C@H](O)[C@H]3O)cc2)[C@H](O)[C@@H](O)[C@@H]1O,inactive,
74.8%,87 µM,COc1cc(/C=C/C(=O)OC[C@H]2O[C@@H](Oc3ccc(/C=C/C(=O)O[C@@H]4O[C@H](CO)[C@@H](O)[C@H](O)[C@H]4O)cc3O)[C@H](O)[C@@H](O)[C@@H]2O)ccc1O,inactive,
98.8%,17 µM,O=C(/C=C/c1ccc(O[C@@H]2O[C@H](COC(=O)/C=C/c3ccc(O)c(O)c3)[C@@H](O)[C@H](O)[C@H]2O)c(O)c1)OC[C@H]1O[C@@H](Oc2cc(/C=C/c3ccc(O)c(O)c3)oc(=O)c2)[C@H](O)[C@@H](O)[C@@H]1O,inactive,
99.4%,39.9 µM,O=C(/C=C/c1ccc(O)c(O)c1)OC[C@H]1O[C@@H](Oc2cc(/C=C/C(=O)O[C@@H]3O[C@H](CO)[C@@H](O)[C@H](O)[C@H]3O)ccc2O)[C@H](O)[C@@H](O)[C@@H]1O,inactive,

# More lines, now with the values behind:
SMILES,Activity [2],EC50 [3],inhibition (RAW264.7 [1]),IC50 (RAW264.7 [4])
O=C(/C=C/c1ccc(O)c(O)c1)OC[C@H]1OC(O)[C@H](O)[C@@H](O)[C@@H]1O (some centres undefined),9.8%,,inactive,
O=C(/C=C/c1ccc(O)c(O)c1)O[C@@H]1O[C@H](CO)[C@@H](O)[C@H](O)[C@H]1O,99.3%,29.1 µM,inactive,
O=C(O)/C=C/c1ccc(O[C@@H]2O[C@H](CO)[C@@H](O)[C@H](O)[C@H]2O)c(O)c1,91.2%,175 µM,inactive,
O=C(/C=C/c1ccc(O)cc1)OC[C@H]1OC(O)[C@H](O)[C@@H](O)[C@@H]1O (some centres undefined),5%,,inactive,
O=C(/C=C/c1ccc(O)c(O)c1)OC[C@H]1O[C@@H](Oc2cc(/C=C/c3ccc(O)c(O)c3)oc(=O)c2)[C@H](O)[C@@H](O)[C@@H]1O,99%,13 µM,,14.9 µM
O=c1c(O)c(-c2ccc(O)c(O)c2)oc2cc(O)cc(O)c12 [QUERCETIN],,,,1.8 µM
Cc1c(C)c2c(c(C)c1O)CCC(C)(CCCC(C)CCCC(C)CCCC(C)C)O2 (racemic) [alpha-TOCHOPHEROL],,27.8 µM,,
